Positions of bridges follow the written chain, without caps; N, C: chain ends. Residues, ends and D or L forms follow the SMILES beside them.
Target: Sodium channel protein type 5 subunit alpha (Homo sapiens, UniProt Q14524)
Assay: Inhibition of human Nav1.5 expressed in HEK293 cells assessed as inward peak current by ion-works quattro patch clamp electrophysiology method
Assay type: cell-based
Summary of the method: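 Stable HEK293 line expressing human NaV1.5, recorded by population patch clamp on the IonWorks Quattro.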

Sequence of Sodium channel protein type 5 subunit alpha (Q14524 whole entry): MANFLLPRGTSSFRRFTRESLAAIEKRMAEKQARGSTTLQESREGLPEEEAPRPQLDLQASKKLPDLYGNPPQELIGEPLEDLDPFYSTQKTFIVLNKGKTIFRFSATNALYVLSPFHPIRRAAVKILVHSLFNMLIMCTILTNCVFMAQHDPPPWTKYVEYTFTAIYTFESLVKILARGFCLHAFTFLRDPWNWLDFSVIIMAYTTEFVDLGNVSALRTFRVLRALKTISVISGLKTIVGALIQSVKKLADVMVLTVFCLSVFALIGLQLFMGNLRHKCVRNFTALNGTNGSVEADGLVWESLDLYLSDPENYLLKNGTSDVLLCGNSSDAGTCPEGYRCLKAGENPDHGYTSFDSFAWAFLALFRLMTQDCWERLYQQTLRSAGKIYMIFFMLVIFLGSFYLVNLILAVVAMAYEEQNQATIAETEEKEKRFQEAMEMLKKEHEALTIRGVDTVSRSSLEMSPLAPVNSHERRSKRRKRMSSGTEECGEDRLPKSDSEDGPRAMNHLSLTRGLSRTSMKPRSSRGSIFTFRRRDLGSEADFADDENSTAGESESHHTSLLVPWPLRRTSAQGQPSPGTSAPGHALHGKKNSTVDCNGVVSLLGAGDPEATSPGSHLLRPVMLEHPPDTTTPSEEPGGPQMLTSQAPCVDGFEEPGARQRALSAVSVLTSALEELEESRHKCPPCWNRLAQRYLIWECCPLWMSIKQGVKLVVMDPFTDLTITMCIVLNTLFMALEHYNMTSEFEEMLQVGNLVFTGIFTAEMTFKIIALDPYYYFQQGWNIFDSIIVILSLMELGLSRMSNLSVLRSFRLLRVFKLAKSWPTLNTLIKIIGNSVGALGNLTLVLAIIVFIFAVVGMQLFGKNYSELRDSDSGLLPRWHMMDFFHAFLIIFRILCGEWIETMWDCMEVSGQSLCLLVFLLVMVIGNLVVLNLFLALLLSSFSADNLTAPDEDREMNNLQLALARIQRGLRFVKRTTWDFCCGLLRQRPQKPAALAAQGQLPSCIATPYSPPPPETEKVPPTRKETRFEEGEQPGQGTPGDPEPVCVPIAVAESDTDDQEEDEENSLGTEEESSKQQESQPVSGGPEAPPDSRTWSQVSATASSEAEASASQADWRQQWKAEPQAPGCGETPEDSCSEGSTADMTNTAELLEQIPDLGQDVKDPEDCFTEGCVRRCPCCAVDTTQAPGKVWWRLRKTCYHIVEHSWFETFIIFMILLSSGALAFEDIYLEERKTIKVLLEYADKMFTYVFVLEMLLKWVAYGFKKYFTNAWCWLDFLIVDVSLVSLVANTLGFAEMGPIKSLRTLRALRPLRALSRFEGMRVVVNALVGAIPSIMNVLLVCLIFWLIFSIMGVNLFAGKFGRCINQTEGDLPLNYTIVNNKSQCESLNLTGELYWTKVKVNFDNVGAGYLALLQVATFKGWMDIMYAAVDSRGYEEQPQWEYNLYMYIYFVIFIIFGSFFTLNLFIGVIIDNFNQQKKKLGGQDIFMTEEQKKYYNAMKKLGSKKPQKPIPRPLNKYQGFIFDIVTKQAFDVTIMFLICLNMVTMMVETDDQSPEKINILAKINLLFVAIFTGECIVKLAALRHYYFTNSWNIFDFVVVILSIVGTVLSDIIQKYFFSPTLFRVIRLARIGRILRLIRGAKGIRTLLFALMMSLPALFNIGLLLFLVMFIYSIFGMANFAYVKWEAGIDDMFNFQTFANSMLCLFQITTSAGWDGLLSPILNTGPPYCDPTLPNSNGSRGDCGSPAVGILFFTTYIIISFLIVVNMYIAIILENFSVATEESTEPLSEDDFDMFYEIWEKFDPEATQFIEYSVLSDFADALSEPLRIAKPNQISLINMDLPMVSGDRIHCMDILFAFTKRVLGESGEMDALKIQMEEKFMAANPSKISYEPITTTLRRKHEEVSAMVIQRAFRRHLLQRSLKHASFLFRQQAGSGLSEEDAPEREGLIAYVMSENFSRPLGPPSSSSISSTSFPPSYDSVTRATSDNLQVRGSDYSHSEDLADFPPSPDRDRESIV

SMILES | IC50
CC[C@H](C)[C@@H]1NC(=O)[C@@H]2CSSC[C@@H]3NC(=O)[C@H](CCCNC(=N)N)NC(=O)[C@H](CC(C)C)NC(=O)[C@H](CC(N)=O)NC(=O)[C@@H]4CCCN4C(=O)[C@H](CCCNC(=N)N)NC(=O)[C@H](CSSC[C@H](NC(=O)[C@@H](N)CC(=O)O)C(=O)N[C@@H](CC(C)C)C(=O)NCC(=O)N[C@@H](Cc4ccccc4)C(=O)N[C@@H](CCSC)C(=O)N[C@@H](CCCNC(=N)N)C(=O)N[C@@H](CCCCN)C(=O)N2)NC(=O)[C@H](CSSC[C@@H](C(=O)N[C@@H](CCCCN)C(=O)N[C@@H](Cc2ccc(O)cc2)C(=O)N[C@H](C(=O)N[C@@H](Cc2ccccc2)C(N)=O)C(C)C)NC(=O)[C@H](Cc2c[nH]c4ccccc24)NC(=O)[C@H](CCCCN)NC(=O)[C@H](Cc2cnc[nH]2)NC(=O)[C@H]([C@@H](C)O)NC(=O)[C@H](CCCNC(=N)N)NC(=O)[C@H](CO)NC3=O)NC(=O)[C@H](CCCCN)NC(=O)[C@H](CC(=O)O)NC(=O)[C@H](CC(N)=O)NC(=O)[C@H](CC(=O)O)NC(=O)[C@@H]2CCCN2C1=O (H-DCLGFMRKCIPDNDKCCRPNLRCSRTHKWCKYVF-NH2; disulfide 2-17, 9-23, 16-30) | > 5 µM
CC[C@H](C)[C@@H]1NC(=O)[C@@H]2CSSC[C@@H]3NC(=O)[C@H](C(C)C)NC(=O)[C@H](CC(C)C)NC(=O)[C@H](CC(N)=O)NC(=O)[C@@H]4CCCN4C(=O)[C@H](CCCNC(=N)N)NC(=O)[C@H](CSSC[C@H](NC(=O)[C@@H](N)CCCCN)C(=O)N[C@@H](CC(C)C)C(=O)NCC(=O)N[C@@H](Cc4ccccc4)C(=O)N[C@@H](CCSC)C(=O)N[C@@H](CCCNC(=N)N)C(=O)N[C@@H](CCCCN)C(=O)N2)NC(=O)[C@H](CSSC[C@@H](C(=O)N[C@@H](CCCCN)C(=O)N[C@@H](Cc2ccc(O)cc2)C(=O)N[C@H](C(=O)N[C@@H](Cc2ccccc2)C(N)=O)C(C)C)NC(=O)[C@H](Cc2c[nH]c4ccccc24)NC(=O)[C@H](CCCCN)NC(=O)[C@H](Cc2cnc[nH]2)NC(=O)[C@H]([C@@H](C)O)NC(=O)[C@H](CCCNC(=N)N)NC(=O)[C@H](CO)NC3=O)NC(=O)[C@H](CCCCN)NC(=O)[C@H](CC(=O)O)NC(=O)[C@H](CC(N)=O)NC(=O)[C@H](CC(=O)O)NC(=O)[C@@H]2CCCN2C1=O (H-KCLGFMRKCIPDNDKCCRPNLVCSRTHKWCKYVF-NH2; disulfide 2-17, 9-23, 16-30) | > 5 µM
CSCC[C@@H]1NC(=O)[C@H](Cc2ccccc2)NC(=O)CNC(=O)[C@H](CC(C)C)NC(=O)[C@@H](NC(=O)[C@@H](N)CC(=O)O)CSSC[C@@H]2NC(=O)[C@@H]3CSSC[C@@H](C(=O)N[C@@H](CCCCN)C(=O)N[C@@H](Cc4ccc(O)cc4)C(=O)N[C@H](C(=O)N[C@@H](Cc4ccccc4)C(N)=O)C(C)C)NC(=O)[C@H](Cc4c[nH]c5ccccc45)NC(=O)[C@H](CCCCN)NC(=O)[C@H](Cc4cnc[nH]4)NC(=O)[C@H]([C@@H](C)O)NC(=O)[C@H](CCCNC(=N)N)NC(=O)[C@H](CO)NC(=O)[C@H](CSSC[C@H](NC(=O)[C@H](CCCCN)NC(=O)[C@H](CCCNC(=N)N)NC1=O)C(=O)N[C@@H](Cc1ccc(O)cc1)C(=O)N1CCC[C@H]1C(=O)N[C@@H](CC(=O)O)C(=O)N[C@@H](CC(N)=O)C(=O)N[C@@H](CC(=O)O)C(=O)N[C@@H](CCCCN)C(=O)N3)NC(=O)[C@H](C(C)C)NC(=O)[C@H](CC(C)C)NC(=O)[C@H](CC(N)=O)NC(=O)[C@@H]1CCCN1C(=O)[C@H](CCCNC(=N)N)NC2=O (H-DCLGFMRKCYPDNDKCCRPNLVCSRTHKWCKYVF-NH2; disulfide 2-17, 9-23, 16-30) | > 5 µM
CC[C@H](C)[C@@H]1NC(=O)[C@@H]2CSSC[C@@H]3NC(=O)[C@H](C(C)C)NC(=O)[C@H](CC(C)C)NC(=O)[C@H](CC(N)=O)NC(=O)[C@@H]4CCCN4C(=O)[C@H](CCCNC(=N)N)NC(=O)[C@H](CSSC[C@H](NC(=O)[C@@H](N)CC(=O)O)C(=O)N[C@@H](CC(C)C)C(=O)NCC(=O)N[C@@H](Cc4ccccc4)C(=O)N[C@@H](CCSC)C(=O)N[C@@H](CCCNC(=N)N)C(=O)N[C@@H](CCCCN)C(=O)N2)NC(=O)[C@H](CSSC[C@@H](C(=O)N[C@@H](CCCCN)C(=O)N[C@@H](Cc2ccc(O)cc2)C(=O)N[C@H](C(=O)N[C@@H](Cc2ccccc2)C(N)=O)C(C)C)NC(=O)[C@H](Cc2c[nH]c4ccccc24)NC(=O)[C@H](CCCCN)NC(=O)[C@H](Cc2cnc[nH]2)NC(=O)[C@H]([C@@H](C)O)NC(=O)[C@H](CCCNC(=N)N)NC(=O)[C@H](CO)NC3=O)NC(=O)[C@H](CCCCN)NC(=O)[C@H](CC(=O)O)NC(=O)[C@H](CCCCN)NC(=O)[C@H](CC(=O)O)NC(=O)[C@@H]2CCCN2C1=O (H-DCLGFMRKCIPDKDKCCRPNLVCSRTHKWCKYVF-NH2; disulfide 2-17, 9-23, 16-30) | > 5 µM
CC[C@H](C)[C@@H]1NC(=O)[C@@H]2CSSC[C@@H]3NC(=O)[C@H](C(C)C)NC(=O)[C@H](CC(C)C)NC(=O)[C@H](CC(N)=O)NC(=O)[C@@H]4CCCN4C(=O)[C@H](CCCNC(=N)N)NC(=O)[C@H](CSSC[C@H](NC(=O)[C@@H](N)CC(=O)O)C(=O)N[C@@H](CC(C)C)C(=O)NCC(=O)N[C@@H](Cc4ccccc4)C(=O)N[C@@H](CCSC)C(=O)N[C@@H](CCCNC(=N)N)C(=O)N[C@@H](CCCCN)C(=O)N2)NC(=O)[C@H](CSSC[C@@H](C(=O)N[C@@H](CCCCN)C(=O)N[C@@H](Cc2ccc(O)cc2)C(=O)N[C@H](C(=O)N[C@@H](Cc2ccccc2)C(=O)N[C@@H](CCC(=O)O)C(N)=O)C(C)C)NC(=O)[C@H](Cc2c[nH]c4ccccc24)NC(=O)[C@H](CCCCN)NC(=O)[C@H](Cc2c[nH]cn2)NC(=O)[C@H]([C@@H](C)O)NC(=O)[C@H](CCCNC(=N)N)NC(=O)[C@H](CO)NC3=O)NC(=O)[C@H](CCCCN)NC(=O)[C@H](CC(=O)O)NC(=O)[C@H](CC(N)=O)NC(=O)[C@H](CC(=O)O)NC(=O)[C@@H]2CCCN2C1=O | > 5 µM
CC[C@H](C)[C@@H]1NC(=O)[C@@H]2CSSC[C@@H]3NC(=O)[C@H](C(C)C)NC(=O)[C@H](CC(C)C)NC(=O)[C@H](CC(N)=O)NC(=O)[C@@H]4CCCN4C(=O)[C@H](CCCNC(=N)N)NC(=O)[C@H](CSSC[C@H](NC(=O)[C@@H](N)CC(=O)O)C(=O)N[C@@H](CC(C)C)C(=O)NCC(=O)N[C@@H](Cc4ccccc4)C(=O)N[C@@H](CCSC)C(=O)N[C@@H](CCCNC(=N)N)C(=O)N[C@@H](CCCCN)C(=O)N2)NC(=O)[C@H](CSSC[C@@H](C(=O)N[C@@H](CCCCN)C(=O)N[C@@H](Cc2ccc(O)cc2)C(=O)N[C@H](C(=O)N[C@@H](Cc2ccccc2)C(N)=O)C(C)C)NC(=O)[C@H](Cc2c[nH]c4ccccc24)NC(=O)[C@H](CCC(=O)O)NC(=O)[C@H](Cc2cnc[nH]2)NC(=O)[C@H]([C@@H](C)O)NC(=O)[C@H](CCCNC(=N)N)NC(=O)[C@H](CO)NC3=O)NC(=O)[C@H](CCCCN)NC(=O)[C@H](CC(=O)O)NC(=O)[C@H](CC(N)=O)NC(=O)[C@H](CC(=O)O)NC(=O)[C@@H]2CCCN2C1=O (H-DCLGFMRKCIPDNDKCCRPNLVCSRTHEWCKYVF-NH2; disulfide 2-17, 9-23, 16-30) | > 5 µM
CC[C@H](C)[C@@H]1NC(=O)[C@@H]2CSSC[C@@H]3NC(=O)[C@H](C(C)C)NC(=O)[C@H](CC(C)C)NC(=O)[C@H](CC(N)=O)NC(=O)[C@@H]4CCCN4C(=O)[C@H](CCCNC(=N)N)NC(=O)[C@H](CSSC[C@H](NC(=O)[C@@H](N)CC(=O)O)C(=O)N[C@@H](CC(C)C)C(=O)NCC(=O)N[C@@H](Cc4ccccc4)C(=O)N[C@@H](CCSC)C(=O)N[C@@H](CCCNC(=N)N)C(=O)N[C@@H](CCCCN)C(=O)N2)NC(=O)[C@H](CSSC[C@@H](C(=O)N[C@@H](CCCCN)C(=O)N[C@@H](Cc2ccc(O)cc2)C(=O)N[C@H](C(=O)N[C@@H](Cc2ccccc2)C(N)=O)C(C)C)NC(=O)[C@H](Cc2c[nH]c4ccccc24)NC(=O)[C@H](CCCCN)NC(=O)[C@H](CCCCN)NC(=O)[C@H]([C@@H](C)O)NC(=O)[C@H](CCCNC(=N)N)NC(=O)[C@H](CO)NC3=O)NC(=O)[C@H](CCCCN)NC(=O)[C@H](CC(=O)O)NC(=O)[C@H](CC(N)=O)NC(=O)[C@H](CC(=O)O)NC(=O)[C@@H]2CCCN2C1=O (H-DCLGFMRKCIPDNDKCCRPNLVCSRTKKWCKYVF-NH2; disulfide 2-17, 9-23, 16-30) | > 5 µM
CC[C@H](C)[C@@H]1NC(=O)[C@@H]2CSSC[C@@H]3NC(=O)[C@H](C(C)C)NC(=O)[C@H](CC(C)C)NC(=O)[C@H](CC(N)=O)NC(=O)[C@@H]4CCCN4C(=O)[C@H](CCCNC(=N)N)NC(=O)[C@H](CSSC[C@H](NC(=O)[C@@H](N)CCCNC(=N)N)C(=O)N[C@@H](CC(C)C)C(=O)NCC(=O)N[C@@H](Cc4ccccc4)C(=O)N[C@@H](CCSC)C(=O)N[C@@H](CCCNC(=N)N)C(=O)N[C@@H](CCCCN)C(=O)N2)NC(=O)[C@H](CSSC[C@@H](C(=O)N[C@@H](CCCCN)C(=O)N[C@@H](Cc2ccc(O)cc2)C(=O)N[C@H](C(=O)N[C@@H](Cc2ccccc2)C(N)=O)C(C)C)NC(=O)[C@H](Cc2c[nH]c4ccccc24)NC(=O)[C@H](CCCCN)NC(=O)[C@H](Cc2cnc[nH]2)NC(=O)[C@H]([C@@H](C)O)NC(=O)[C@H](CCCNC(=N)N)NC(=O)[C@H](CO)NC3=O)NC(=O)[C@H](CCCCN)NC(=O)[C@H](CC(=O)O)NC(=O)[C@H](CC(N)=O)NC(=O)[C@H](CC(=O)O)NC(=O)[C@@H]2CCCN2C1=O (H-RCLGFMRKCIPDNDKCCRPNLVCSRTHKWCKYVF-NH2; disulfide 2-17, 9-23, 16-30) | > 5 µM
